Key:
[1] = Binding affinity to GC(d(GC)7) oligonucleotide assessed as melting temperature at pH 7.4 by thermal denaturation assay
Rattus norvegicus [2] = assay: Decrease in hepatic cholesterol level in hypercholesterolemic Wistar rat at 20 mg/kg, po for 1 week with diet; type: functional
In short: (§1)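 Adult male Wistar rats (100–120 g) were used, six per group. They received 5% cholesterol diet for 1 week, then cholesterol-rich diet plus compound at 20 mg/Kgwt, as a suspension in water, po, during week 2. Controls were saline-fed and cholesterol-only groups. Hepatic and serum cholesterol and triglycerides were measured by enzymatic assays. Values are mean ± SE from duplicate assays, compared with the hypercholesterolemic group.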

Hepatocyte = assay: Cytotoxicity against rat primary hepatocytes after 24 hrs by MTT assay; type: cell-based
In short: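 Hepatocytes were isolated from rat liver and cultured in DMEM with 10% FBS at 37 °C under 5% CO2/[…]. Cells were seeded at 1×10^5 cells/ml and exposed to analog at 1–1000 µM for 24 h. MTT was then added for 4 h, formazan was dissolved in DMSO, and A540 was read. Each dose was run in triplicate, and IC50 was derived from mean OD versus concentration curves.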

Rattus norvegicus [3] = assay: Decrease in hepatic triglyceride level in hypercholesterolemic Wistar rat at 20 mg/kg, po for 1 week with diet; type: functional; in short: as §1
DNA [4] = assay: Binding affinity to calf thymus DNA assessed as change in melting temperature by thermal denaturation assay; type: nucleic-acid assay; conditions: Bos taurus
[5] = Binding affinity to AT(d(AT)10) oligonucleotide assessed as melting temperature at pH 7.4 by thermal denaturation assay
[6] = Binding affinity to AT(d(AT)10) oligonucleotide assessed as change in melting temperature by thermal denaturation assay
Rattus norvegicus [7] = assay: Decrease in serum triglyceride level in hypercholesterolemic Wistar rat at 20 mg/kg, po for 1 week with diet; type: functional; in short: as §1
DNA [8] = assay: Binding affinity to calf thymus DNA assessed as melting temperature at pH 7.4 by thermal denaturation assay; type: nucleic-acid assay; conditions: Bos taurus
Rattus norvegicus [9] = assay: Decrease in serum cholesterol level in hypercholesterolemic Wistar rat at 20 mg/kg, po for 1 week with diet; type: functional; in short: as §1
[10] = Binding affinity to GC(d(GC)7) oligonucleotide assessed as change in melting temperature by thermal denaturation assay
DNA [11] = assay: Binding affinity to calf thymus DNA assessed as binding constant at DNA melting temperature at 12.5 uM; type: nucleic-acid assay; conditions: Bos taurus
In short: (§2)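 Binding constants came from absorbance at 260 nm versus temperature, 25 to 100 °C at 1 °C/min. Conditions were 20 mM sodium phosphate pH 7.4, 100 mM NaCl, 2.5 μM DNA (bp) and a saturating 12.5 μM analog.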

[12] = Binding affinity to GC(d(GC)7) oligonucleotide assessed as binding constant at DNA melting temperature at 12.5 uM; in short: as §2

| SMILES | Tm [1] [°C] | ΔTm (DNA [4]) [°C] | Tm [5] [°C] | ΔTm [6] [°C] | Tm (DNA [8]) [°C] | ΔTm [10] [°C] | K (DNA [11]) [×10⁵ /M] | K [12] [×10⁶ /M] | Activity (Rattus norvegicus [2]) [mg/dL] | IC50 (Hepatocyte) [µM] | Activity (Rattus norvegicus [3]) [mg/dL] | Activity (Rattus norvegicus [7]) [mg/dL] | Activity (Rattus norvegicus [9]) [mg/dL] |
| --- | --- | --- | --- | --- | --- | --- | --- | --- | --- | --- | --- | --- | --- |
| Clc1ccccc1/C=C/CSSC/C=C/c1ccccc1Cl | 93 | 8 | 49 | -3 | 81 | 6 | 4.03 | 6.9 | 1.87 | 425 | 19.28 | 32.87 | 37.29 |
| Brc1ccccc1/C=C/CSSC/C=C/c1ccccc1Br | 92 | 7 | 52 | 0 | 80 | 5 | – | – | 2.07 | 365 | 21.41 | 35.54 | 41.07 |
| CC[C@H](C)C(=O)O[C@H]1C[C@@H](C)C=C2C=C[C@H](C)[C@H](CC[C@@H]3C[C@@H](O)CC(=O)O3)[C@H]21 [LOVASTATIN] | – | – | – | – | – | – | – | – | 1.6 | – | 17.35 | 31.98 | 36.21 |
| Clc1ccc(/C=C/CSSC/C=C/c2ccc(Cl)cc2Cl)c(Cl)c1 | 93 | 8 | 51 | -1 | 81 | 6 | – | – | 2.04 | 350 | 20.61 | 34.65 | 42.15 |
| C=CCS[S+]([O-])CC=C (configuration not stated) [ALLICIN] | – | – | – | – | – | – | – | – | 2.15 | – | 20.34 | 36.86 | 42.69 |
| Brc1ccc(/C=C/CSSC/C=C/c2ccc(Br)cc2Br)c(Br)c1 | 93 | 8 | 50 | -2 | 81 | 6 | – | – | 2.12 | 275 | 21.79 | 34.65 | 41.61 |

Further lines, with some results ahead:

| Tm [1] [°C] | ΔTm (DNA [4]) [°C] | Tm [5] [°C] | ΔTm [6] [°C] | Tm (DNA [8]) [°C] | ΔTm [10] [°C] | K (DNA [11]) [×10⁵ /M] | K [12] [×10⁶ /M] | SMILES | Activity (Rattus norvegicus [2]) [mg/dL] | IC50 (Hepatocyte) [µM] | Activity (Rattus norvegicus [3]) [mg/dL] | Activity (Rattus norvegicus [7]) [mg/dL] | Activity (Rattus norvegicus [9]) [mg/dL] |
| --- | --- | --- | --- | --- | --- | --- | --- | --- | --- | --- | --- | --- | --- |
| 91 | 5 | 52 | 0 | 78 | 4 | – | – | FC(F)(F)c1ccc(/C=C/CSSC/C=C/c2ccc(C(F)(F)F)cc2)cc1 | 2.12 | 140 | 20.57 | 35.09 | 42.69 |
| 92 | 6 | 51 | -1 | 79 | 5 | – | – | Fc1ccc(/C=C/CSSC/C=C/c2ccc(F)cc2)cc1 | 2.07 | 155 | 21.03 | 35.54 | 42.15 |
| 94 | 7 | 52 | 0 | 80 | 7 | – | – | O=[N+]([O-])c1ccc(/C=C/CSSC/C=C/c2ccc([N+](=O)[O-])cc2)cc1 | 1.97 | 335 | 19.8 | 33.32 | 38.37 |
